# From ChEMBL document CHEMBL3865784 (Eur J Med Chem, 2016)
# pIC50: −log10 of the molar value.
# Columns and labels:
# [1] = Cytotoxicity against human HCT116 cells expressing NQO1 assessed as reduction in cell viability after 72 hrs by MTT assay; type: functional, cell-based; details: HCT-116, 72 h
# Procedure, shortened: (§1)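 Cancer lines from NCI, grown in RPMI 1640 with 10% FBS, 2 mM L-glutamine, penicillin/streptomycin, 37 °C, 5% CO2; seeded 0.1 × 10^6 cells/well (HL-60) or 0.7 × 10^5 cells/well (solid tumours). Compounds in DMSO, final 0.1% v/v; DMSO vehicle as negative control.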
# [2] = Cytotoxicity against human OVCAR8 cells overexpressing NQO1 assessed as reduction in cell viability after 72 hrs by MTT assay; type: functional, cell-based; details: OVCAR-8, 72 h; procedure, shortened: as §1
# Mus musculus = species: Mus musculus; test: Cytotoxicity against NQO1-deficient mouse L929 cells assessed as reduction in cell viability after 72 hrs by MTT assay; type: toxicity, cell-based; details: l929
# [3] = Cytotoxicity against human PC3 cells overexpressing NQO1 assessed as reduction in cell viability after 72 hrs by MTT assay; type: functional, cell-based; details: PC-3, 72 h
# [4] = Cytotoxicity against NQO1-deficient chinese hamster V79 cells assessed as reduction in cell viability after 72 hrs by MTT assay; type: toxicity, cell-based, Cricetulus griseus; details: v79
# [5] = Cytotoxicity against NQO1-deficient human PBMC assessed as reduction in cell viability after 72 hrs by MTT assay; type: toxicity, cell-based; details: for pIC50: pbmc
# [6] = Cytotoxicity against human MDA-MB-435 cells overexpressing NQO1 assessed as reduction in cell viability after 72 hrs by MTT assay; type: functional, cell-based; details: MDA-MB-435, 72 h; procedure, shortened: as §1
# [7] = Cytotoxicity against human SF295 cells overexpressing NQO1 assessed as reduction in cell viability after 72 hrs by MTT assay; type: functional, cell-based; details: SF-295, 72 h
# [8] = Cytotoxicity against NQO1-deficient human HL60 cells assessed as reduction in cell viability after 72 hrs by MTT assay; type: functional, cell-based; details: HL-60, 72 h; procedure, shortened: as §1
# V79 [9] = test: Selectivity index, ratio of IC50 for NQO1-deficient chinese hamster V79 cells to IC50 for human MDA-MB-435 cells overexpressing NQO1
# Procedure, shortened: (§2)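 Selectivity index is IC50 in the normal cells divided by IC50 in the cancer line. Normal cells: V79 and L929 in DMEM, PBMC in RPMI with phytohaemagglutinin. Cancer lines in RPMI with 10% FBS, seeded at 0.1 × 10^6 (HL-60) or 0.7 × 10^5 cells/well (solid tumors). Absorbance 550 nm; nonlinear regression.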
# HL-60 [10] = test: Selectivity index, ratio of IC50 for NQO1-deficient human PBMC to IC50 for NQO1-deficient human HL60 cells; procedure, shortened: as §2
# L929 [11] = test: Selectivity index, ratio of IC50 for NQO1-deficient mouse L929 cells to IC50 for NQO1-deficient human HL60 cells; type: functional; procedure, shortened: as §2
# HL-60 [12] = test: Selectivity index, ratio of IC50 for NQO1-deficient chinese hamster V79 cells to IC50 for NQO1-deficient human HL60 cells; type: functional; procedure, shortened: as §2
# HCT-116 [13] = test: Selectivity index, ratio of IC50 for NQO1-deficient chinese hamster V79 cells to IC50 for human HCT116 cells expressing NQO1
# Procedure, shortened: as §2, with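 “line. All IC50s come from 72 h MTT assays.” for “line.”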
# HCT-116 [14] = test: Selectivity index, ratio of IC50 for NQO1-deficient mouse L929 cells to IC50 for human HCT116 cells expressing NQO1
# Procedure, shortened: as §2, with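 “line. All IC50s come from 72 h MTT assays.” for “line.”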
# L929 [15] = test: Selectivity index, ratio of IC50 for NQO1-deficient mouse L929 cells to IC50 for human MDA-MB-435 cells overexpressing NQO1; procedure, shortened: as §2
# L929 [16] = test: Selectivity index, ratio of IC50 for NQO1-deficient mouse L929 cells to IC50 for human SF295 cells overexpressing NQO1; procedure, shortened: as §2
# [17] = Selectivity index, ratio of IC50 for NQO1-deficient human PBMC to IC50 for human MDA-MB-435 cells overexpressing NQO1; procedure, shortened: as §2
# SF-295 [18] = test: Selectivity index, ratio of IC50 for NQO1-deficient chinese hamster V79 cells to IC50 for human SF295 cells overexpressing NQO1; procedure, shortened: as §2
# L929 [19] = test: Selectivity index, ratio of IC50 for NQO1-deficient mouse L929 cells to IC50 for human OVCAR8 cells overexpressing NQO1; procedure, shortened: as §2
# V79 [20] = test: Selectivity index, ratio of IC50 for NQO1-deficient chinese hamster V79 cells to IC50 for human PC3 cells overexpressing NQO1; procedure, shortened: as §2
# OVCAR-8 [21] = test: Selectivity index, ratio of IC50 for NQO1-deficient human PBMC to IC50 for human OVCAR8 cells overexpressing NQO1
# Procedure, shortened: as §2, with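 “line. All IC50s come from 72 h MTT assays.” for “line.”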
# PC-3 = test: Selectivity index, ratio of IC50 for NQO1-deficient human PBMC to IC50 for human PC3 cells overexpressing NQO1; procedure, shortened: as §2
# OVCAR-8 [22] = test: Selectivity index, ratio of IC50 for NQO1-deficient chinese hamster V79 cells to IC50 for human OVCAR8 cells overexpressing NQO1
# Procedure, shortened: as §2, with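 “line. All IC50s come from 72 h MTT assays.” for “line.”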
# SF-295 [23] = test: Selectivity index, ratio of IC50 for NQO1-deficient human PBMC to IC50 for human SF295 cells overexpressing NQO1; procedure, shortened: as §2
# L929 [24] = test: Selectivity index, ratio of IC50 for NQO1-deficient mouse L929 cells to IC50 for human PC3 cells overexpressing NQO1; procedure, shortened: as §2
compound,measurement,setting,value
CC1(C)OC2=C(C(=O)C(=O)c3ccccc32)C1N=[N+]=[N-] (configuration not stated),pIC50,[1],6.05
same,pIC50,[2],5.87
same,pIC50,Mus musculus,5.57
same,pIC50,[3],5.76
same,pIC50,[4],5.49
CC1(C)OC2=C(C(=O)c3ccccc3C2=O)C1n1cc(C[Se]c2ccccc2)nn1 (configuration not stated),pIC50,[5],5.49
same,pIC50,[1],5.60
same,pIC50,[6],5.67
same,pIC50,[7],5.58
same,pIC50,[2],5.55
same,pIC50,Mus musculus,5.42
same,pIC50,[8],5.80
same,pIC50,[3],5.53
same,pIC50,[4],5.39
CC1(C)CCC2=C(O1)c1ccccc1C(=O)C2=O [LAPACHONE],pIC50,[5],< 4.69
same,pIC50,[1],6.06
same,pIC50,[6],6.60
same,pIC50,[7],6.02
O=C1C(Cl)=C(NCc2cn(C[Se]c3ccccc3)nn2)C(=O)c2ccccc21,pIC50,[5],5.20
same,pIC50,[1],5.49
same,pIC50,[6],5.70
same,pIC50,[7],5.53
same,pIC50,[2],5.59
same,pIC50,Mus musculus,5.46
same,pIC50,[3],5.65
same,pIC50,[4],5.60
O=C1C(Br)=C(NCc2cn(C[Se]c3ccccc3)nn2)C(=O)c2ccccc21,pIC50,[5],5.41
same,Ratio IC50,V79 [9],2.1
same,pIC50,[1],5.78
same,Ratio IC50,HL-60 [10],3.4
same,pIC50,[6],5.84
same,pIC50,[7],5.79
same,Ratio IC50,L929 [11],2.9
same,Ratio IC50,HL-60 [12],2.7
same,pIC50,Mus musculus,5.48
same,pIC50,[8],5.95
same,Ratio IC50,HCT-116 [13],1.8
same,Ratio IC50,HCT-116 [14],1.9
same,Ratio IC50,L929 [15],2.3
same,Ratio IC50,L929 [16],2
same,Ratio IC50,[17],2.6
same,Ratio IC50,SF-295 [18],1.8
same,pIC50,[3],5.64
same,pIC50,[4],5.52
CC1(C)OC2=C(C(=O)C(=O)c3ccccc32)[C@@H](n2cc(C[Se]c3ccccc3)nn2)[C@@H]1Br,Ratio IC50,L929 [19],1.8
same,Ratio IC50,V79 [9],1.6
same,Ratio IC50,V79 [20],1.1
same,pIC50,[1],5.95
same,Ratio IC50,HL-60 [10],1.5
same,pIC50,[6],5.88
same,pIC50,[7],5.82
same,Ratio IC50,OVCAR-8 [21],2
same,Ratio IC50,PC-3,0.9
same,Ratio IC50,L929 [11],1.4
same,pIC50,[2],6.04
same,Ratio IC50,HL-60 [12],1.7
same,pIC50,Mus musculus,5.76
same,Ratio IC50,OVCAR-8 [22],2.3
same,pIC50,[8],5.91
same,Ratio IC50,HCT-116 [13],1.9
same,Ratio IC50,HCT-116 [14],1.5
same,Ratio IC50,L929 [15],1.3
same,Ratio IC50,L929 [16],1.1
same,Ratio IC50,SF-295 [23],1.2
same,pIC50,[3],5.72
same,Ratio IC50,L929 [24],0.9
same,pIC50,[4],5.66
[N-]=[N+]=NC1=CC(=O)c2ccccc2C1=O,pIC50,[5],5.06
same,pIC50,[1],5.37
same,pIC50,[6],5.63
same,pIC50,[7],5.47
same,pIC50,[2],5.45
same,pIC50,Mus musculus,5.29
same,pIC50,[3],5.67
same,pIC50,[4],5.24
O=C1C=C(n2cc(C[Se]c3ccccc3)nn2)C(=O)c2ccccc21,pIC50,[5],< 4.90
same,pIC50,[1],< 4.90
same,pIC50,[6],< 4.90
same,pIC50,[7],< 4.90
same,pIC50,[2],< 4.90
same,pIC50,Mus musculus,< 4.90
same,pIC50,[8],< 4.90
same,pIC50,[3],< 4.90
same,pIC50,[4],< 4.90
CC1(C)OC2=C(C(=O)C(=O)c3ccccc32)C(N=[N+]=[N-])[C@@H]1Br (some centres not stated),IC50 at 72 h,[5]; human,3580 nM
same,Ratio IC50,V79 [9],1.5
same,Ratio IC50,V79 [20],1.4
same,pIC50,[1],5.61
same,Ratio IC50,HL-60 [10],2.5
same,pIC50,[6],5.81
same,Ratio IC50,PC-3,2.1
same,Ratio IC50,L929 [11],1.4
same,pIC50,[2],5.65
same,Ratio IC50,HL-60 [12],1.6
same,pIC50,Mus musculus,5.69
same,Ratio IC50,L929 [15],1.3
same,Ratio IC50,L929 [16],1
same,Ratio IC50,[17],2.3
same,Ratio IC50,SF-295 [23],1.8
same,pIC50,[3],5.77
same,Ratio IC50,L929 [24],1.2
same,pIC50,[4],5.62
